From ChEMBL document CHEMBL1133704, “Synthesis, biodistribution, and primate imaging of fluorine-18 labeled 2beta-carbo-1'-fluoro-2-propoxy-3beta-(4-chlorophenyl)tr opanes. Ligands for the imaging of dopamine transporters by positron emission tomography” (J Med Chem, 2000) come the findings set out here.

Data set [1] has as its target Sodium-dependent dopamine transporter (Homo sapiens, UniProt Q01959). Description: Inhibition constant against [N-methyl-3H]WIN-35428 in murine kidney cells transfected with human dopamine transporter. The data set is classed as cell-based. In outline:
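Membranes from a kidney cell line stably expressing human DAT. Buffer: 0.03 M phosphate, pH 7.4, with 0.32 M sucrose. Radioligand: [³H]WIN 35,428 at 2.0 nM final. Incubated 2 h at 4 °C with competitor at nine concentrations (10^-13 to 10^-6 M, triplicate). GF/B filtration, then scintillation counting. Ki taken from competition curves.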

Data set [2] concerns the target Sodium-dependent dopamine transporter (Rattus norvegicus, UniProt P23977). Briefly: Inhibition constant in rat dopamine transporter. The method in brief: (§1)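 Run by an outside screening program on membranes from rat striatum or cortex. Radioligand (2-12 nM) was incubated with 7-11 competitor concentrations. Radioligands: [N-methyl-³H]WIN 35,428 for DAT, [³H]citalopram for 5-HT transporter, [³H]desmethylimipramine for NE transporter. Ki values reported.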

In data set [3] the target is Norepinephrine transporter (Rattus norvegicus, UniProt Q9WTR4). Briefly: Inhibition constant in rat Norepinephrine transporter. In outline:
as §1

Data set [4] deals with Sodium-dependent serotonin transporter (Homo sapiens, UniProt P31645). Description: Inhibition constant against [3H]citalopram in murine kidney cells transfected with human serotonin transporter. It counts as cell-based. The method in brief:
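Membranes from a kidney cell line stably expressing human SERT. Buffer: 50 mM Tris, 120 mM NaCl, 5 mM KCl, pH 7.9. Radioligand: [³H]citalopram at 0.5 nM final. Incubated 1 h at 22 °C with competitor at nine concentrations (10^-13 to 10^-6 M, triplicate). Filtration, then scintillation counting. Ki taken from competition curves.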

The target in data set [5] is Sodium-dependent serotonin transporter (Rattus norvegicus, UniProt P31652). Briefly: Inhibition constant in rat serotonin transporter. The method in brief: as §1
The nature of data set [6]: Ratio of inhibition of 5-HT to inhibition of dopamine (5-HT/DA); ND means no data.
A further data set concerns kidney. Briefly: Ratio of inhibition of 5-HT to inhibition of dopamine (5-HT/DA) in murine kidney cells transfected with human serotonin transporter. It counts as cell-based.
Data set [7] has as its system Rattus norvegicus. Description: Distribution of Radioactivity (percent injected dose per gram of tissue) in rest rat of brain after 30 min of iv administration; value ranges from 0.85-1.21. Conditions: in vivo, 0.5 h. The data set is classed as ADME, organism-based. In outline:
(§2)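 Male Sprague-Dawley rats (225-300 g) under ketamine received a tail-vein dose of 50 µCi of [18F]-labeled tropane in 0.2 mL 13% EtOH/0.9% NaCl. At 5, 30, 60 or 120 min, cortex, striatum and cerebellum were dissected into tared tubes, weighed and γ-counted. "Rest of brain" was also counted. %dose/g was calculated against the diluted injected dose. Values are mean and range for three or four rats.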

For data set [8], the system named is Rattus norvegicus. Description: Distribution of Radioactivity (percent injected dose per gram of tissue) in rest rat of brain after 5 min of iv administration; value ranges from 1.19-1.53. The data set is classed as ADME, organism-based. Conditions: in vivo. In outline:
as §2

Data set [9] relates to Rattus norvegicus. Briefly: Distribution of Radioactivity (percent injected dose per gram of tissue) in rest rat of brain after 60 min of iv administration; value ranges from 0.36-0.52. The data set is classed as ADME, organism-based. Conditions: in vivo, 1 h. The method in brief:
as §2

Data set [10] has as its system Rattus norvegicus. Description: Distribution of Radioactivity (percent injected dose per gram of tissue)in Rat striatum after 30 min of iv administration; value ranges from 3.57-6.08. The data set is classed as ADME, organism-based. Conditions: in vivo, 0.5 h. In outline: as §2
Data set [11] has as its system Rattus norvegicus. Description: Distribution of Radioactivity (percent injected dose per gram of tissue) in rest rat of brain after 120 min of iv administration; value ranges from 0.22-0.33. The data set is classed as ADME, organism-based. The conditions noted are these: in vivo, 2 h. In outline: as §2
In data set [12] the test system is Rattus norvegicus. Description: Distribution of Radioactivity (percent injected dose per gram of tissue) in Rat brain cerebellum after 5 min of iv administration; value ranges from 1.26-1.62. The data set is classed as ADME, organism-based. Conditions: in vivo. In outline:
as §2

Data set [13] has as its system Rattus norvegicus. Briefly: Distribution of Radioactivity (percent injected dose per gram of tissue) in Rat brain cerebellum after 60 min of iv administration; value ranges from 0.32-0.48. The data set is classed as ADME, organism-based. Conditions: in vivo, 1 h. In outline: as §2
In data set [14] the test system is Rattus norvegicus. Description: Distribution of Radioactivity (percent injected dose per gram of tissue) in Rat brain cortex after 120 min of iv administration; value ranges from 0.22-0.33. The conditions noted are these: in vivo, 2 h. The data set is classed as ADME, organism-based. The method in brief: as §2
In data set [15] the test system is Rattus norvegicus. Description: Distribution of Radioactivity (percent injected dose per gram of tissue) in Rat brain cortex after 60 min of iv administration; value ranges from 0.51-1.09. It counts as ADME, organism-based. Conditions: in vivo, 1 h. In outline: as §2
The subject of data set [16] is Rattus norvegicus. Briefly: Distribution of Radioactivity (percent injected dose per gram of tissue) in Rat striatum 5 min of iv administration; value ranges from 3.44-4.80. It counts as ADME, organism-based. Conditions: in vivo. In outline: as §2
For data set [17], the system named is Rattus norvegicus. Briefly: Distribution of Radioactivity (percent injected dose per gram of tissue) in Rat striatum after 120 min of iv administration; value ranges from 1.07-1.22. Conditions: in vivo, 2 h. It counts as ADME, organism-based. In outline: as §2
In data set [18] the test system is Rattus norvegicus. Description: Distribution of Radioactivity (percent injected dose per gram of tissue) in Rat striatum after 60 min of iv administration; value ranges from 2.07-2.83. It counts as ADME, organism-based. Conditions: in vivo, 1 h. In outline:
as §2

Data set [19] deals with Rattus norvegicus. Briefly: Distribution of Radioactivity (percent injected dose per gram of tissue) in Rat brain cortex after 30 min of iv administration; value ranges from 2.47-3.09. It counts as ADME, organism-based. The conditions noted are these: in vivo, 0.5 h. In outline: as §2
Data set [20] deals with Rattus norvegicus. Briefly: Distribution of Radioactivity (percent injected dose per gram of tissue) in Rat brain cortex after 5 min of iv administration; value ranges from 2.47-3.09. It counts as ADME, organism-based. The conditions noted are these: in vivo. In outline:
as §2

The test system of data set [21] is Rattus norvegicus. Briefly: Distribution of Radioactivity (percent injected dose per gram of tissue) in Rat brain cerebellum after 120 min of iv administration; value ranges from 0.19-0.25. The data set is classed as ADME, organism-based. Conditions: in vivo, 2 h. The method in brief:
as §2

Data set [22] can be described thus: Ratio of Distribution of Radioactivity (percent injected dose per gram of tissue) in striatum to cerebellum of brain after 5 min of iv administration; value ranges from 2.49-3.81. It counts as ADME, organism-based. The conditions noted are these: in vivo.
Data set [23] in a line: Ratio of Distribution of Radioactivity (percent injected dose per gram of tissue) in striatum to cerebellum of brain after 60 min of iv administration; value ranges from 4.43-6.93. It counts as ADME, organism-based. Conditions: in vivo, 1 h.
Data set [24] can be described thus: Ratio of Distribution of Radioactivity (percent injected dose per gram of tissue) in striatum to cerebellum of brain after 30 min of iv administration; value ranges from 3.83-4.94. It counts as ADME, organism-based. The conditions noted are these: in vivo, 0.5 h.
Data set [25] in a line: Ratio of Distribution of Radioactivity (percent injected dose per gram of tissue) in striatum to cortex of brain after 60 min of iv administration; value ranges from 2.59-4.06. The data set is classed as ADME, organism-based. Conditions: in vivo, 1 h.
Data set [26] can be described thus: Ratio of Distribution of Radioactivity (percent injected dose per gram of tissue) in striatum to cerebellum of brain after 120 min of iv administration; value ranges from 4.64-6.14. The data set is classed as ADME, organism-based. Conditions: in vivo, 2 h.
Data set [27] is described as follows: Ratio of Distribution of Radioactivity (percent injected dose per gram of tissue) in striatum to cortex of brain after 120 min of iv administration; value ranges from 2.61-3.24. The data set is classed as ADME, organism-based. Conditions: in vivo, 2 h.
Data set [28] is described as follows: Ratio of Distribution of Radioactivity (percent injected dose per gram of tissue) in striatum to cortex of brain after 5 min of iv administration; value ranges from 1.32-1.94. The data set is classed as ADME, organism-based. Conditions: in vivo.
Data set [29] has as its system Rattus norvegicus. Briefly: Distribution of Radioactivity (percent injected dose per gram of tissue) in Rat brain cerebellum after 30 min of iv administration; value ranges from 0.75-1.23. It counts as ADME, organism-based. Conditions: in vivo, 0.5 h. In outline:
as §2

Data set [30] is described as follows: Ratio of Distribution of Radioactivity (percent injected dose per gram of tissue) in striatum to cortex of brain after 30 min of iv administration; value ranges from 1.67-2.85. The data set is classed as ADME, organism-based. Conditions: in vivo, 0.5 h.

Chain of Sodium-dependent serotonin transporter (Rattus norvegicus, UniProt P31652) (P31652 whole entry): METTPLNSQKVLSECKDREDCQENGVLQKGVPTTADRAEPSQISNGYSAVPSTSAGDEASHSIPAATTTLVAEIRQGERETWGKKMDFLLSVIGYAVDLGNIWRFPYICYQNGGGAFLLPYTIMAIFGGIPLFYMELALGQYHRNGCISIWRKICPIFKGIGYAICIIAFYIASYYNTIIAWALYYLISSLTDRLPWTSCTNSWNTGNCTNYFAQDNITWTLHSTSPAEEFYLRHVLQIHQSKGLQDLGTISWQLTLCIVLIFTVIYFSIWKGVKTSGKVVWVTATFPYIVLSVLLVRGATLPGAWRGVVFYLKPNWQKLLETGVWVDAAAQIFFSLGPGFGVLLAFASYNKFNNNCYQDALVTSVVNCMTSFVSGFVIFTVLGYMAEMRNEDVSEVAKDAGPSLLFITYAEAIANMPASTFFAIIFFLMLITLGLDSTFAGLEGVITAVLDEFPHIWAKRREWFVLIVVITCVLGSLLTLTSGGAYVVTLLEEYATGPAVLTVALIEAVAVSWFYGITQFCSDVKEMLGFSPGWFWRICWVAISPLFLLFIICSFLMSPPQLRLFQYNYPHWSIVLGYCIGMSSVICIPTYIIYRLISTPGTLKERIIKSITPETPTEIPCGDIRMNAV
Chain of Sodium-dependent dopamine transporter (Homo sapiens, UniProt Q01959) (Q01959 whole entry): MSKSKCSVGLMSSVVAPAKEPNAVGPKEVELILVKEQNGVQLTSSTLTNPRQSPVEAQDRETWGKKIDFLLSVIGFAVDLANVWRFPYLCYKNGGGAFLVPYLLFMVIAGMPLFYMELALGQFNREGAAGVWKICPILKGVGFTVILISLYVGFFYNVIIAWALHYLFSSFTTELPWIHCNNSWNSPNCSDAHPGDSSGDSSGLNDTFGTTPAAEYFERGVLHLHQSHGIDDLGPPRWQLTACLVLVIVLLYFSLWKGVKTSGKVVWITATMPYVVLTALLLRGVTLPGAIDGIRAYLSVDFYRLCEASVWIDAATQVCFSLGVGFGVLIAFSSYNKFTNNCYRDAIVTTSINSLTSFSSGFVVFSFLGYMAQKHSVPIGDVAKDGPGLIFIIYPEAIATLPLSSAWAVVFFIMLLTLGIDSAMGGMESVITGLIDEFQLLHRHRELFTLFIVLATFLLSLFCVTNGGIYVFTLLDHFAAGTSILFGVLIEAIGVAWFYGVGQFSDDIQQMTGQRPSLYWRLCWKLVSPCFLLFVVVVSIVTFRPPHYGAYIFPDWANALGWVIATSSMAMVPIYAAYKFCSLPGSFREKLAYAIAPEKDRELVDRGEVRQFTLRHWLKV
Chain of Norepinephrine transporter (Q9WTR4 whole entry): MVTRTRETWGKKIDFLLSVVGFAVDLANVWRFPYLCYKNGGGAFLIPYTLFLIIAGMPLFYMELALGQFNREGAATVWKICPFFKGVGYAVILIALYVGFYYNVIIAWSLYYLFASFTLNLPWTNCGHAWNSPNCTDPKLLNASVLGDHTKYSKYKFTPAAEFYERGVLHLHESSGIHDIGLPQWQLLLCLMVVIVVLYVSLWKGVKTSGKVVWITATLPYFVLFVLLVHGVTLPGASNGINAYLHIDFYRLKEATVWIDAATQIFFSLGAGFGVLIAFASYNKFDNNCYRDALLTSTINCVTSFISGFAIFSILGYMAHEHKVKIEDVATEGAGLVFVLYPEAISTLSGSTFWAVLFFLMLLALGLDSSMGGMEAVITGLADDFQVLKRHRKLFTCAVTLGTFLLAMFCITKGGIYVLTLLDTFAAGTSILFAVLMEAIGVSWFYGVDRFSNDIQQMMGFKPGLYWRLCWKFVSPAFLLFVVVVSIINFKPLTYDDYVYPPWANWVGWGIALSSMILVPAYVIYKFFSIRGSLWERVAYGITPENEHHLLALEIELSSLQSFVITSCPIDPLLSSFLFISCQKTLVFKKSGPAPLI
Chain of Sodium-dependent dopamine transporter (Rattus norvegicus, UniProt P23977) (P23977 whole entry): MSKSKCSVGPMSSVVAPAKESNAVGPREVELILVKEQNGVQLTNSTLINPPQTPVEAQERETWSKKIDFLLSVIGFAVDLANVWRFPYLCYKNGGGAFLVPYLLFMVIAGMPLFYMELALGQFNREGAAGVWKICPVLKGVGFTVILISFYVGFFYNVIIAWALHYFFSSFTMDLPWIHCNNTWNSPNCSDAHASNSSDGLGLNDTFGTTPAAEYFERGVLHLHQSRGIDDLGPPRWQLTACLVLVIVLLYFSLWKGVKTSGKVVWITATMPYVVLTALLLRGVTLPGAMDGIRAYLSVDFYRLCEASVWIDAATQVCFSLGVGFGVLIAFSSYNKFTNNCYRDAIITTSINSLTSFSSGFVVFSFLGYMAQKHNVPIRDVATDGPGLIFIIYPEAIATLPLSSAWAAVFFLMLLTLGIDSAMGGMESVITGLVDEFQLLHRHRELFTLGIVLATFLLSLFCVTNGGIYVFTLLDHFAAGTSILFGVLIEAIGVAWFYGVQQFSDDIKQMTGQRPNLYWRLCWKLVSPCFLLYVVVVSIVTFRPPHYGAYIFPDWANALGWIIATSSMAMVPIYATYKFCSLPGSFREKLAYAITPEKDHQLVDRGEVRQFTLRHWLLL
Chain of Sodium-dependent serotonin transporter (Homo sapiens, UniProt P31645) (P31645 whole entry): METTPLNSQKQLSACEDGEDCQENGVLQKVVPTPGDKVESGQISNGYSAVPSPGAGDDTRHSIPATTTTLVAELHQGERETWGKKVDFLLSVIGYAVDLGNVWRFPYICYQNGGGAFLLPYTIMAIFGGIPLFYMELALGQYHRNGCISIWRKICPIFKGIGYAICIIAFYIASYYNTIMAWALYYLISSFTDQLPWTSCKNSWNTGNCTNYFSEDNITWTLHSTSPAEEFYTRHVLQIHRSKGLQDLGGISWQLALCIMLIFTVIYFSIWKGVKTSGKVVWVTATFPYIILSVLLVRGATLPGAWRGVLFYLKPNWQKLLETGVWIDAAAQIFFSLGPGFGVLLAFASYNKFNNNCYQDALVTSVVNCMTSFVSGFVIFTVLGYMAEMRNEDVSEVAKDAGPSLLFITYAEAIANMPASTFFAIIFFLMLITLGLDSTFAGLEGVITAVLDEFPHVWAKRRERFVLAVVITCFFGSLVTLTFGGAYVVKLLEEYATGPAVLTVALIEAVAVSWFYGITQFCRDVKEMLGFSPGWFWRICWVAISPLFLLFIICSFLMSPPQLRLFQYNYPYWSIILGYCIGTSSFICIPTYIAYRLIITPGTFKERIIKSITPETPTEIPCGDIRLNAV

For the molecule `C[C@@H](CF)OC(=O)C1C(c2ccc(Cl)cc2)CC2CCC1N2C` (stereo partly drawn), the inhibition constant (Ki) in [1] was 0.00067 µM; in [2], 0.00606 µM; in data set [3] it was 0.69 µM; in data set [4], 0.085 µM; in data set [5], 0.137 µM. Further, the Ratio in [6] was 23; in the data set with kidney it was 127.

With `C[C@H](CF)OC(=O)C1C(c2ccc(Cl)cc2)CC2CCC1N2C` (stereo partly drawn), the Biodistribution is given as 1.03% in the data set with Rattus norvegicus [7]; 1.36% with Rattus norvegicus [8]; 0.45% in the data set on Rattus norvegicus [9]; 4.5% in the data set on Rattus norvegicus [10]; 0.27% in the data set with Rattus norvegicus [11]; 1.42% with Rattus norvegicus [12]. In addition, the Biodistribution stood at 0.38% with Rattus norvegicus [13]; 0.4% with Rattus norvegicus [14]; 0.77% with Rattus norvegicus [15]; 3.97% in the data set with Rattus norvegicus [16]; 1.2% in the data set on Rattus norvegicus [17]; 2.28% in the data set on Rattus norvegicus [18]. Also, the Biodistribution in the data set on Rattus norvegicus [19] turned out to be 2.04%; in the data set on Rattus norvegicus [20], 2.76%; in the data set with Rattus norvegicus [21], 0.22%; in the data set with Rattus norvegicus [29], 0.99%. Besides, the Ki in [1] was determined as 0.0032 µM; in data set [2], 0.0147 µM; in [3] it was 0.498 µM; in [4] it was 0.064 µM; in [5], 0.133 µM. Further, the “S/Cereb Ratio” value in [22] turned out to be 2.79; in [23] it was 6; in data set [24], 4.55; in data set [26], 5.45. The Ratio is 9 in [6] and 20 in the data set on kidney. Moreover, the “S/CX Ratio” value in data set [25] is 2.96; in data set [27], 3; in data set [28], 1.44; in data set [30], 2.21.
